Assay results as given in PMC8906099 (Current Research in Parasitology & Vector-borne Diseases, 2021).
In brackets after ≈: the same amount, converted by molar mass. Like-named read-outs stand apart in the source and are kept apart here.

Assays:
[1] = system: non-infected LLC-MK2 cells; assay: Cytotoxicity in non-infected cells; format: cell-based, monkey; details: non-infected LLC-MK2 CC50 / IC50 amastigotes CA-I/72 strain, 72 h
Procedure, shortened: (§1)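 LLC-MK2 monkey kidney cells, grown in RPMI with 10% FBS at 37 °C and 5% CO2, were plated and after 24 h exposed to test compound (0.19–100 μM, 2-fold dilutions, 0.1% DMSO) for 72 h at 37 °C. Controls were untreated cells, 0.4% DMSO and 15% Triton. After a PBS wash, MTT (2 mg/ml) was added for 4 h, and absorbance read at 450/620 nm. SI is CC50 divided by the 72 h CA-I/72 intracellular amastigote IC50.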

[2] = Cytotoxicity in non-infected cells; format: cell-based, monkey; details: monkey, non-infected LLC-MK2 cells
Procedure, shortened: as §1

[3] = system: trypomastigotes of T. cruzi (Sylvio X10/4 strain); assay: Trypanocidal activity against trypomastigotes; format: cell-based; details: Trypanosoma cruzi, 72 h, read-out: IC50 ± SD, trypomastigotes
Procedure, shortened: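 Sylvio X10/4 trypomastigotes were taken from amastigote culture supernatant and seeded at 1 × 10^6 per well. Test compound was added at 0.19–100 μM (0.1% DMSO), with benznidazole (0.019–10 μM) and DMSO controls. Incubation was 72 h at 37 °C, 5% CO2. Viability was read with resazurin (40 μM in PBS), fluorescence 530/630 nm. IC50 came from sigmoid dose–response fits.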

[4] = system: non-infected C2C12 cells; assay: Cytotoxicity in non-infected cells; format: cell-based, murine; details: non-infected C2C12 CC50 / IC50 amastigotes CA-I/72 strain, 72 h
Procedure, shortened: (§2)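 Non-infected C2C12 cells (5 × 10^4 per well) were plated for 24 h. Test compound (0.19–100 μM, 2-fold, 0.1% DMSO) was then added for 72 h at 37 °C. Controls were untreated, DMSO 0.4% and Triton 15%. After a PBS wash, MTT (2 mg/ml) was added for 4 h, and absorbance was read at 450 nm (reference 620 nm). CC50 came from sigmoid fits. SI = CC50/IC50 against CA-I/72 amastigotes at 72 h.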

[5] = Cytotoxicity in non-infected cells; format: cell-based, murine; details: mouse, non-infected C2C12 cells
Procedure, shortened: as §2

[6] = system: amastigotes of T. cruzi Sylvio X10/4 strain; assay: Trypanocidal activity against intracellular amastigotes in C2C12 cells; format: cell-based; details: Trypanosoma cruzi, C2C12, 72 h, read-out: IC50 ± SD, amastigotes
Procedure, shortened: (§3)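 Trypomastigotes from C2C12 co-culture (DMEM, 10% FBS, 25 mM HEPES, pH 7.2) were seeded with C2C12 cells at a 1:15 infection rate. Test compound (0.19–100 μM, 2-fold, 0.1% DMSO) was added at the start. After 72 h at 37 °C, 5% CO2, cells were stained with DAPI 2 h and imaged confocally. Amastigote and host nuclei were told apart by size. IC50 came from sigmoid fits of the infection ratio normalised to controls. Mean ± SD, three experiments in triplicate.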

[7] = system: intracellular amastigotes of T. cruzi CA-I/72 strain; assay: Time-course study against intracellular amastigotes; format: cell-based; details: Trypanosoma cruzi
Procedure, shortened: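 CA-I/72 trypomastigotes were incubated with C2C12 cells for 48 h to form intracellular amastigotes. Test compound was then added (0.19–100 μM, 2-fold, 0.1% DMSO), with benznidazole and DMSO controls. Incubation ran 8, 12, 24 or 48 h at 37 °C, 5% CO2. Growth inhibition was read by DAPI high-content imaging. IC50 came from sigmoid fits of the normalised infection ratio. Time trend was tested by linear regression and ANOVA.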

[8] = system: amastigotes of T. cruzi CA-I/72 strain; assay: Trypanocidal activity against intracellular amastigotes in C2C12 cells; format: cell-based; details: Trypanosoma cruzi, C2C12, 72 h, read-out: IC50 ± SD, amastigotes
Procedure, shortened: as §3

[9] = Cytotoxicity in infected C2C12 cells after 72 h; format: cell-based, murine; details: mouse
Procedure, shortened: (§4)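 C2C12 cells were infected with trypomastigotes (1:15) together with test compound (0.19–100 μM, 0.1% DMSO) for 72 h at 37 °C, 5% CO2. Host nuclei were counted by DAPI high-content imaging. Viability was the cell count relative to the DMSO-control mean. CC50 came from sigmoid fits. SI = CC50/IC50 against intracellular amastigotes of the same strain at 72 h.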

[10] = system: C2C12 cells infected with intracellular amastigotes of T. cruzi (CA-I/72 strain); assay: Time-course cytotoxicity in infected C2C12 cells; format: cell-based, murine; details: infected C2C12 vs amastigotes CA-I/72, time-course
Procedure, shortened: (§5)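 This uses the CA-I/72 time-course infection format: a 48 h pre-infection of C2C12 cells, then test compound at 0.19–100 μM for 8, 12, 24 or 48 h, with DAPI imaging. Host viability was the total host cell count divided by the mean count of 0.1% DMSO controls. CC50 came from sigmoid fits. SI = CC50/IC50 against amastigotes at the matching time.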

[11] = Time-course cytotoxicity in infected C2C12 cells; format: cell-based, murine; details: mouse
Procedure, shortened: as §5

[12] = system: amastigotes of T. cruzi Sylvio X10/7 strain; assay: Trypanocidal activity against intracellular amastigotes in C2C12 cells; format: cell-based, Trypanosoma cruzi
Procedure, shortened: as §3

[13] = system: amastigotes of T. cruzi Brazil strain; assay: as above; format: cell-based; details: Trypanosoma cruzi, C2C12, 72 h, read-out: IC50 ± SD, amastigotes
Procedure, shortened: as §3

[14] = system: female BALB/c mice; assay: Acute oral toxicity test in mice; format: in vivo; details: for DA/TA (dead animals/total animals) / Mortality / Signs of toxicity: 14 days
Procedure, shortened: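 Six-week-old female BALB/c mice (25–30 g), five per group. Single oral dose of 300 or 1,000 mg/kg test compound in Tween 80/ethanol/water (7:3:90), with a vehicle group. Clinical signs (ataxia, tremor, salivation, ptosis, seizures and others) watched continuously for 1 h, periodically over 24 h, then daily to day 14. Mortality recorded.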

[15] = system: several Streptococcus species; details: ref Vieira et al., 2018; cited from earlier work
[16] = system: infected C2C12 cells; assay: Cytotoxicity in infected C2C12 cells after 72 h; format: cell-based, murine; details: 72 h
Procedure, shortened: as §4

[17] = read-out: IC50 over the incubation times evaluated
[18] = C2C12 cells infected with T. cruzi Brazil strain
[19] = C2C12 cells infected with T. cruzi CA-I/72 strain
[20] = C2C12 cells infected with T. cruzi Sylvio X10/4 strain
[21] = C2C12 cells infected with T. cruzi Sylvio X10/7 strain
[22] = Trypanosoma cruzi, C2C12, 72 h, read-out: IC50 ± SD, amastigotes, Sylvio X10/7 strain, 72 h incubation
[23] = infected C2C12, Sylvio X10/7 strain

Row | SMILES | SI (CC50/IC50) [1] | CC50 at 72 h [2] [µM] | IC50 [3] [µM] | CC50 at 72 h [5] [µM] | IC50 [6] [µM] | IC50 ([7]; 8 h, read-out: IC50 ± SD) [µM] | IC50 ([7]; 12 h, read-out: IC50 ± SD) [µM] | IC50 ([7]; 24 h, read-out: IC50 ± SD) [µM] | IC50 ([7]; 48 h, read-out: IC50 ± SD) [µM] | IC50 [8] [µM] | CC50 at 72 h [9, 18] [µM] | CC50 at 72 h [9, 19] [µM] | CC50 at 72 h [9, 20] [µM] | CC50 at 72 h [9, 21] [µM] | CC50 at 8 h [11] [µM] | CC50 at 12 h [11] [µM] | CC50 at 24 h [11] [µM] | CC50 at 48 h [11] [µM] | IC50 [12, 22] [µM] | IC50 [13] [µM] | other results
1 | O=C(Cn1ccnc1[N+](=O)[O-])NCc1ccccc1 [BZ, benznidazole, reference compound] | 82.92 | 168 ± 2.98 | 1.16 ± 0.04 | 37.9 ± 1.54 | 4.12 ± 1.02 | > 10 | 6.85 ± 1.56 | 5.97 ± 1.2 | 1.54 ± 0.36 | 2.02 ± 0.12 | > 10 | > 10 | > 10 | > 10 | > 10 | 3.98 ± 0.31 | 3.48 ± 0.7 | 0.27 ± 0.07 | 1.19 ± 0.25 | 1.28 ± 0.64 | SI (CC50/IC50) [4]: 18.73; IC50 [7, 17]: 1.54 to 10 µM; SI (CC50/IC50) ([10]; 12 h): 0.58; SI (CC50/IC50) ([10]; 24 h): 0.58; SI (CC50/IC50) ([10]; 48 h): 0.17
2 | COc1cc(/C=C/C(=O)CC(=O)/C=C/c2ccc(O)c(OC)c2)ccc1O [CUR, reference compound] |  | 32.5 ± 0.49 | 9.89 ± 0.51 | 18 ± 0.42 | 20 ± 2.61 | > 100 | > 100 | 51.6 ± 1.26 | 2.25 ± 0.65 | 2.71 ± 0.47 | 2.36 ± 1.24 | 6.71 ± 0.7 | 1.91 ± 0.02 | 3.37 ± 1.33 | 60.3 ± 1.54 | 9.95 ± 1.17 | 1.88 ± 0.17 | 0.47 ± 0.09 | 11.6 ± 4.93 | 11.2 ± 1.05 | Acute toxicity (general signs of toxicity or mortality) ([14]; oral doses 300 and 1,000 mg/kg, 14-day period): no toxic effects; DA/TA (dead animals/total animals) ([14]; single oral dose 300 mg/kg): 0/5; Mortality ([14]; single oral dose 300 mg/kg): 0%; Signs of toxicity ([14]; single oral dose 300 mg/kg): None; DA/TA (dead animals/total animals) ([14]; single oral dose 1,000 mg/kg): 0/5; Mortality ([14]; single oral dose 1,000 mg/kg): 0%; Signs of toxicity ([14]; single oral dose 1,000 mg/kg): None
3 | COc1ccc(/C=C/C(=O)/C=C/c2ccc(OC)cc2)cc1 [DBA 2, (1E,4E)-1,5-bis(4-methoxyphenyl)penta-1,4-dien-3-one] | 1.79 | 31.4 ± 1.2 | 29.8 ± 2.12 | 35.5 ± 0.5 | 46.6 ± 0.48 | > 100 | > 100 | > 100 | > 100 | 17.5 ± 1.06 | 5.15 ± 0.13 | 4.3 ± 1.22 | 2.54 ± 1.86 | 0.9 ± 1.2 | 40.7 ± 1.07 | 3.03 ± 0.79 | 0.33 ± 0.41 | 0.02 ± 0.03 | 0.48 ± 0.02 | 51.6 ± 4.9 | SI (CC50/IC50) [4]: 2.03; MIC [15]: 100 µg/mL (≈ 340 µM); IC50 [7, 17]: > 100 µM; SI (CC50/IC50) ([16]; infected C2C12, Brazil strain): 0.10; SI (CC50/IC50) ([16]; infected C2C12, CA-I/72 strain): 0.24; SI (CC50/IC50) ([16]; infected C2C12, Sylvio X10/4 strain): 0.05; SI (CC50/IC50) [16, 23]: 1.87
4 | COc1cc(OC)c(/C=C/C(=O)/C=C/c2c(OC)cc(OC)cc2OC)c(OC)c1 [DBA 4, (1E,4E)-1,5-bis-(2,4,6-trimethoxyphenyl)penta-1,4-dien-3-one] | ≥ 10 | 50.1 ± 7.92 | > 100 | 53.7 ± 1.26 | > 100 | > 100 | > 100 | > 100 | 34.5 ± 0.94 | 5.01 ± 1.14 | 0.09 ± 0.11 | 0.6 ± 0.16 | 0.11 ± 0.1 | 0.37 ± 0.14 | > 100 | 60.4 ± 1.11 | 2.98 ± 0.24 | 0.66 ± 0.29 | 33.1 | > 100 | SI (CC50/IC50) ([1]; listed as 4): 10.00; SI (CC50/IC50) [4]: > 10; SI (CC50/IC50) ([4]; listed as 4): 10.71; SI (CC50/IC50) ([16]; infected C2C12, CA-I/72 strain): 0.12; SI (CC50/IC50) [16, 23]: 0.01; SI (CC50/IC50) ([10]; 48 h): 0.01; IC50 ([12]; read-out: IC50 ± SD, amastigotes, Sylvio X10/7 strain, 72 h incubation): 33.1 ± 2.05 µM
